Data reported in ChEMBL document CHEMBL1138838, “Design, chemical synthesis, and biological evaluation of thiosaccharide analogues of morphine- and codeine-6-glucuronide” (J Med Chem, 2004).
The source made the active and inactive calls. No cut-off for these calls is given here.

Legend:
[1] = Inhibition of [3H]DAMGO binding to Opioid receptor mu 1
Outline: (§1)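 Membranes from cells expressing the receptor, homogenized and washed in Tris, resuspended in 50 mM Tris pH 7.5. Incubated 60–120 min at 25 °C with [3H]DAMGO (mu), [3H]DPDPE (delta) or [3H]U69593 (kappa), about 15–30 μg protein. Filtration on glass fiber filters, scintillation counting. IC50 from at least six test concentrations; Ki by Cheng–Prusoff.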

[2] = Maximum efficacy for [35S]GTP-gamma-S, binding to Opioid receptor mu 1; type: functional
Outline: (§2)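 Membranes from cells expressing the receptor, washed and resuspended in 20 mM Hepes, 10 mM MgCl2, 100 mM NaCl, pH 7.4. 8–15 μg protein incubated 60 min at 25 °C with 50 pM [35S]GTP-γ-S, 10 μM GDP and test compound. Bound label collected on glass fiber filters and counted; EC50 for stimulation of binding.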

[3] = Maximum efficacy for [35S]GTP-gamma-S, binding to Opioid receptor delta 1; type: functional; outline: as §2
[4] = Inhibition of [3H]U-69593 binding to Opioid receptor kappa 1; outline: as §1
[5] = Maximum efficacy for [35S]GTP-gamma-S, binding to Opioid receptor kappa 1; not active; type: functional; outline: as §2
[6] = Stimulation of [35S]GTP-gamma-S, binding at Opioid receptor kappa 1; not active; type: functional; outline: as §2
[7] = Inhibition of [3H]DPDPE binding to Opioid receptor delta 1; outline: as §1
[8] = Maximum efficacy for [35S]GTP-gamma-S, binding to mu opioid receptor; not active; type: functional; outline: as §2
[9] = Stimulation of [35S]GTP-gamma-S, binding at Opioid receptor mu1; not active; type: functional; outline: as §2
[10] = Stimulation of [35S]GTP-gamma-S, binding at Opioid receptor kappa; no activity; type: functional; outline: as §2
[11] = Maximum efficacy for [35S]GTP-gamma-S, binding to Opioid receptor kappa 1; no activity; type: functional; outline: as §2
[12] = Maximum efficacy for [35S]GTP-gamma-S, binding to Opioid receptor kappa 1; type: functional; outline: as §2

Row | SMILES | Ki [1] | Emax [2] | Emax [3] | Ki [4] | Emax [5] | EC50 [6] | Ki [7] | Emax [8] | EC50 [9] | EC50 [10] | Emax [11] | Emax [12]
1 | CC(=O)OC1C(SC2C=C[C@H]3[C@H]4Cc5ccc(O)c6c5[C@@]3(CCN4C)[C@H]2O6)OC(C(=O)O)C(OC(C)=O)C1OC(C)=O (stereo partly drawn) | 8.7 µM | 46.6 | 78.7 | 288 µM | inactive | Not Active | 31.4 µM |  |  |  |  | 
2 | COc1ccc2c3c1O[C@H]1C(SC4OC(C(=O)O)C(OC(C)=O)C(OC(C)=O)C4OC(C)=O)C=C[C@H]4[C@@H](C2)N(C)CC[C@]314 (stereo partly drawn) | 463 µM |  | 44.2 | > 10000 µM | inactive | Not Active | 2680 µM | inactive | Not Active |  |  | 
3 | COC(=O)C1OC(SC2C=C[C@H]3[C@H]4Cc5ccc(OC(C)=O)c6c5[C@@]3(CCN4C)[C@H]2O6)C(OC(C)=O)C(OC(C)=O)C1OC(C)=O (stereo partly drawn) | 100 µM | 37.8 | 46.8 | 189 µM |  |  | 528 µM |  |  | Not Active | inactive | 
4 | CC(=O)OCC1OC(SC2C=C[C@H]3[C@H]4Cc5ccc(OC(C)=O)c6c5[C@@]3(CCN4C)[C@H]2O6)C(OC(C)=O)C(OC(C)=O)C1OC(C)=O (stereo partly drawn) | 305 µM | 44.1 | 39.3 | 1390 µM |  |  | 762 µM |  |  |  |  | 36.9
5 | CN1CC[C@]23c4c5ccc(O)c4O[C@H]2[C@@H](O)C=C[C@H]3[C@H]1C5 |  | 93 |  |  |  |  |  |  |  |  |  | 
6 | COC(=O)C1OC(SC2C=C[C@H]3[C@H]4Cc5ccc(O)c6c5[C@@]3(CCN4C)[C@H]2O6)C(OC(C)=O)C(OC(C)=O)C1OC(C)=O (stereo partly drawn) | 5.4 µM | 88.3 | 104 | 11 µM |  |  | 15.6 µM |  |  |  |  | 23.5
7 | COC(=O)C1OC(SC2C=C[C@H]3[C@H]4Cc5ccc(OC)c6c5[C@@]3(CCN4C)[C@H]2O6)C(OC(C)=O)C(OC(C)=O)C1OC(C)=O (stereo partly drawn) | 64 µM | 19.3 | 64.3 | 499 µM |  |  | 438 µM |  |  |  |  | 24.3
8 | CN1CC[C@]23c4c5ccc(O)c4O[C@H]2[C@@H](O[C@@H]2O[C@H](C(=O)O)[C@@H](O)[C@H](O)[C@H]2O)C=C[C@H]3[C@H]1C5 [MORPHINE GLUCURONIDE] | 12.9 µM | 45 | 80 | 4060 µM |  |  | 170 µM |  |  |  | inactive | 
9 | CC(=O)OC1C(CO)OC(SC2C=C[C@H]3[C@H]4Cc5ccc(O)c6c5[C@@]3(CCN4C)[C@H]2O6)C(OC(C)=O)C1OC(C)=O (stereo partly drawn) | 5.4 µM | 64.5 | 51.5 | 136 µM |  |  | 56.2 µM |  |  |  |  | 42.5
10 | CC(=O)OCC1OC(SC2C=C[C@H]3[C@H]4Cc5ccc(O)c6c5[C@@]3(CCN4C)[C@H]2O6)C(OC(C)=O)C(OC(C)=O)C1OC(C)=O (stereo in doubt; 5e) [listing 1 of 2 here] |  |  |  | 2970 µM |  |  | 19.5 µM |  |  |  |  | 
11 | CC(=O)OCC1OC(SC2C=C[C@H]3[C@H]4Cc5ccc(O)c6c5[C@@]3(CCN4C)[C@H]2O6)C(OC(C)=O)C(OC(C)=O)C1OC(C)=O (stereo in doubt; 5e) [listing 2 of 2 here] |  | 76 | 45.5 |  |  |  |  |  |  |  |  | 26.5
